One data set relates to Col2. Description: Cytotoxicity against human Col2 cells. The format is functional, cell-based. An outline of the steps: (§1)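 Cytotoxicity was tested on a panel of human cancer cell lines following established protocols, with ED50 as the read-out. Extracts, fractions and isolates from twigs and leaves were run the same way.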
A short description of data set [1]: Cytotoxicity against HUVEC. The format is cell-based. The settings on record: human, HUVEC cells; read-out: ED50 (the source's name).
The subject of a further data set is KB. Description: Cytotoxicity against human KB cells. The format is functional. The settings on record: for pEC50: Homo sapiens, KB, read-out: ED50 (the source's name). Summed up:
as §1

The test system of the next data set is LNCaP. Description: Cytotoxicity against human LNCAP cells. The format is functional. The settings on record: for pEC50: Homo sapiens, LNCaP, read-out: ED50 (the source's name). An outline of the steps:
as §1

For a further data set, the system named is Lu1. Description: Cytotoxicity against human Lu1 cells. The format is functional. Conditions: for pEC50: Homo sapiens, Lu1, read-out: ED50 (the source's name). An outline of the steps:
as §1

A short description of data set [2]: Cytotoxicity against human telomerase reverse transcriptase expressing human RPE1 cells. Conditions: for pEC50: Homo sapiens, RPE-1, read-out: ED50 (the source's name). The format is functional, TERT-RPE1.
[3] abbreviates: read-out: ED50 (the source's name).

pEC50: −log10 of the molar value.

Take `CC(C)=CC[C@@H](O)[C@@H](C)[C@H]1CC[C@H]2C3=CCC4[C@@H](O)[C@@H](O)CC[C@]4(C)[C@H]3CC[C@]12C` (stereo partly drawn): the pEC50 in the data set with Col2 (read-out: EC50) is below 6.00. The CC50 in data set [1] is above 1000 nM. In addition, the ED50 (with KB; in the data set on LNCaP; in the data set with Lu1; in data set [2]) was above 1000 nM in each case.
For `COc1ccc([C@@]23Oc4cc(OC)cc(OC)c4[C@]2(O)[C@H](OC(C)=O)C[C@H]3c2ccccc2)cc1`, the pEC50 in the data set with Col2 (setting [3]) is 6.72; in the data set on KB, 6.83; in the data set with LNCaP it was 6.56; with Lu1 it was 6.68; in data set [2], 6.68. The CC50 in data set [1] is 231 nM.
In the case of `C=C(C)[C@@H]1CC[C@]2(C)[C@H](CC[C@@H]3[C@@H]([C@@](C)(O)C/C=C/C(C)(C)O)CC[C@]32C)[C@@]1(C)CCC(=O)O`, the pEC50 in the data set on Col2 (read-out: EC50) was below 6.00. The CC50 in data set [1] was above 1000 nM. For the same molecule, the ED50 (in the data set with KB; in the data set on LNCaP; with Lu1; in data set [2]) was above 1000 nM each time.
On to `C=C(C)[C@@H]1CC[C@]2(C)[C@H](CC[C@@H]3[C@@H]([C@@](C)(O)C/C=C/C(C)(C)O)CC[C@]32C)[C@@]1(C)CCC(=O)OC`, for which the pEC50 with Col2 (read-out: EC50) is below 6.00. In data set [1], the CC50 was above 1000 nM. For the same molecule, the ED50 (with KB; in the data set on LNCaP; with Lu1; in data set [2]) was above 1000 nM throughout.
Take `COc1ccc(-c2oc3cc(OC)cc(O)c3c(=O)c2OC)cc1`: in the data set with Col2 (read-out: EC50), the pEC50 is below 6.00. Also, the CC50 in data set [1] is above 1000 nM. Moreover, the ED50 (in the data set with KB; with LNCaP; in the data set with Lu1; in data set [2]) was above 1000 nM each time.
With `COC(=O)[C@H]1[C@@H](O)[C@@]2(O)c3c(OC)cc(OC)cc3O[C@@]2(c2ccc(OC)cc2)[C@@H]1c1ccccc1` [AGLAFOLIN], the pEC50 was 6.61 in the data set with Col2 (setting [3]); 6.85 with KB; 6.49 in the data set with LNCaP; 6.79 with Lu1; 6.74 in data set [2]. The CC50 in data set [1] came to 203 nM.
As for `CC(C)(O)[C@@H]1CC[C@@](C)([C@H]2CC[C@]3(C)[C@@H]2CC[C@@H]2[C@@]4(C)CCC(=O)C(C)(C)[C@@H]4CC[C@]23C)O1` [CABRALEONE], the pEC50 with Col2 (read-out: EC50) was below 6.00. In addition, the CC50 in data set [1] was above 1000 nM. Moreover, the ED50 (in the data set with KB; in the data set with LNCaP; in the data set on Lu1; in data set [2]) was above 1000 nM in each case.
Turning to `CC[C@@]1(O)C(=O)OCc2c1cc1n(c2=O)Cc2cc3ccccc3nc2-1` [CAMPTOTHECIN], the pEC50 in the data set on Col2 (setting [3]) was 7.24; in the data set on KB, 7.66; with LNCaP, 7.55; in the data set with Lu1, 7.54; in data set [2], 6.64. The CC50 in data set [1] was 258 nM.
For the molecule `O=C1C[C@@H](c2ccc(O)c(O)c2)Oc2cc(O)cc(O)c21` [ERIODICTYOL], the pEC50 with Col2 (read-out: EC50) was below 6.00. The CC50 in data set [1] is above 1000 nM. Also, the ED50 (in the data set on KB; with LNCaP; with Lu1; in data set [2]) was above 1000 nM in each case.
For `O=C1C[C@@H](c2ccc(O)cc2)Oc2cc(O)cc(O)c21` [NARINGENIN], the pEC50 in the data set on Col2 (read-out: EC50) was below 6.00. Moreover, in data set [1], the CC50 was above 1000 nM. Moreover, the ED50 (in the data set on KB; with LNCaP; in the data set with Lu1; in data set [2]) was above 1000 nM in each case.
As to `CC(=O)O[C@H]1C(=O)[C@@]2(C)[C@H]([C@H](OC(=O)c3ccccc3)[C@]3(O)C[C@H](OC(=O)[C@H](O)[C@@H](NC(=O)c4ccccc4)c4ccccc4)C(C)=C1C3(C)C)[C@]1(OC(C)=O)CO[C@@H]1C[C@@H]2O` [PACLITAXEL], the pEC50 with Col2 (setting [3]) is 7.34; with KB, 9.40; in the data set on LNCaP, 8.30; with Lu1 it was 8.70; in data set [2], 7.64. Besides, in data set [1], the CC50 is 105 nM.
Consider `COc1ccc([C@@]23Oc4cc(OC)cc(OC)c4[C@]2(O)[C@H](O)[C@H](C(=O)O)[C@H]3c2ccccc2)cc1` [ROCAGLOIC ACID], for which the pEC50 with Col2 (setting [3]) was 6.68; in the data set on KB it was 6.69; with LNCaP, 6.98; in the data set with Lu1, 7.20; in data set [2] it was 6.68. The CC50 in data set [1] was 209 nM.
For `C=C(C)[C@@H]1CC[C@]2(C)[C@H](CC[C@@H]3[C@@H]([C@]4(C)CC[C@H](C(C)(C)O)O4)CC[C@]32C)[C@@]1(C)CCC(=O)O` [SHOREIC ACID], in the data set with Col2 (read-out: EC50), the pEC50 is below 6.00. In addition, in data set [1], the CC50 was above 1000 nM. Moreover, the ED50 (in the data set with KB; in the data set on LNCaP; in the data set on Lu1; in data set [2]) was above 1000 nM each time.
